From ChEMBL document CHEMBL2016530, “Synthesis and biological evaluation of pyrethroid insecticide-derivatives as a chemical inducer for Bdnf mRNA expression in neurons” (Bioorg Med Chem, 2012)
The source made the active and inactive calls. No cut-off for these calls is given here.

Tests used:
Assay type in all cases: functional
[1] = system: Cortical neurone; assay: Increase in BDNF eIV-IX mRNA expression in rat cortical neurons at 10 uM by RT-PCR analysis; details: TDE = time-dependent effect
Method in brief: (§1)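 Primary cortical neurons from E17 Sprague–Dawley rat embryos, seeded at 2.5 × 10⁶ cells per polyethylenimine-coated 35 mm dish. Compound added for 3 h (time course 0–24 h at 10 µM). Total RNA extracted with acid guanidine phenol-chloroform and DNase I-treated, then reverse transcribed. Bdnf exon IV-IX mRNA measured by real-time PCR against plasmid standard curves and normalized to Gapdh. Reported as ratio to untreated control; n = 3–4.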

[2] = system: Cortical neurone; assay: Increase in BDNF eIV-IX mRNA expression in rat cortical neurons at 10 uM after 3 hrs by RT-PCR analysis in presence of L-type voltage calcium channel blocker nicradipine
[3] = system: Cortical neurone; assay: Increase in BDNF eIV-IX mRNA expression in rat cortical neurons at 10 uM at 6 hrs by RT-PCR analysis; method in brief: as §1
[4] = system: Cortical neurone; assay: Increase in BDNF eIV-IX mRNA expression in rat cortical neurons at 10 uM after 3 hrs by RT-PCR analysis in presence of NMDA receptor antagonist APV
[5] = system: Cortical neurone; assay: Increase in BDNF eIV-IX mRNA expression in rat cortical neurons at 10 uM after 3 hrs by RT-PCR analysis; method in brief: as §1
[6] = system: Cortical neurone; assay: Increase in BDNF eIV-IX mRNA expression in rat cortical neurons at 10 uM up to 24 hrs by RT-PCR analysis; method in brief: as §1
[7] = system: Cortical neurone; assay: Increase in neurite length in rat cortical neurons at 10 uM after 6 hrs by anti-GFP and anti-MAP2-based fluorescence microscopy
Method in brief: (§2)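 E17 rat cortical neurons GFP-transfected at 4 days in culture, drug-treated for 6 h at day 6, then fixed and stained with anti-GFP/anti-MAP2 and Alexa488/594 secondaries plus DAPI. Under fluorescence microscopy, all neurites arising from the cell body were traced within a 400 µm diameter and their total length measured; n = 3.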

[8] = system: Cortical neurone; assay: Increase in neurite crossings in rat cortical neurons at 10 uM after 6 hrs by Sholl analysis
Method in brief: (§3)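 E17 rat cortical neurons transfected with a GFP expression vector by calcium phosphate at 4 days in culture. At day 6, treated for 6 h, then fixed in 4% formaldehyde/4% sucrose and immunostained for GFP and MAP2. Sholl analysis counted neurite intersections with concentric circles of 20–200 µm radius at 20 µm intervals around the cell body. Cells were not preselected; n = 3.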

[9] = system: Cortical neurone; assay: Increase in BDNF eIV-IX mRNA expression in rat cortical neurons at 10 uM after 3 hrs by RT-PCR analysis in presence of ERK1/2 inhibitor U0126
[10] = system: Cortical neurone; assay: Increase in BDNF eIV-IX mRNA expression in rat cortical neurons at 10 uM after 3 hrs by RT-PCR analysis in presence of VSSC antagonist TTX
[11] = system: Cortical neurone; assay: Increase in BDNF eIV-IX mRNA expression in rat cortical neurons after 3 hrs by RT-PCR analysis; method in brief: as §1
[12] = system: Cortical neurone; assay: Increase in neurite length in rat cortical neurons at 1 uM after 6 hrs by anti-GFP and anti-MAP2-based fluorescence microscopy; method in brief: as §2
[13] = system: Cortical neurone; assay: Increase in BDNF eIV-IX mRNA expression in rat cortical neurons at 1 uM after 3 hrs by RT-PCR analysis; method in brief: as §1
[14] = system: Cortical neurone; assay: Increase in neurite crossings in rat cortical neurons at 1 uM after 6 hrs by Sholl analysis; method in brief: as §3

In the case of C#C[C@@H](OC(=O)[C@@H]1[C@H](C=C(Br)Br)C1(C)C)c1cccc(Oc2ccccc2)c1, the Activity [1] is reported as “tde”, the Activity [2] is reported as “inactive” and the Activity [3] is reported as “inactive”. For the same compound, the Activity [4] was “Active”, the Activity [5] was “Active” and the Activity [6] was “Active”. For the same compound, the Activity [7] was “Active”, the Activity [8] was “Active” and the Activity [9] was “inactive”. The Activity [10] was “inactive”.

With CC1(C)[C@H](C(=O)O[C@H](C#CI)c2cccc(Oc3ccccc3)c2)[C@@H]1C=C(Br)Br the Activity [5] was “Active” and the Activity [11] was “Dose-dependent effect”.

With CC1(C)[C@H](C(=O)O[C@H](C#CCC(F)(F)F)c2cccc(Oc3ccccc3)c2)[C@@H]1C=C(Br)Br the Activity [5] was “Active”.

In the case of CC1(C)[C@H](C(=O)O[C@H](C#N)c2cccc(Oc3ccccc3)c2)[C@@H]1C=C(Br)Br, the Activity [12] is reported as “Active”, the Activity [5] is reported as “Active” and the Activity [13] is reported as “Active”. For the same compound, the Activity [14] was “Active”.

CCC#C[C@@H](OC(=O)[C@@H]1[C@H](C=C(Br)Br)C1(C)C)c1cccc(Oc2ccccc2)c1 was tested, and the Activity [5] was “Active”.

For CC1(C)[C@H](C(=O)O[C@H](C#CBr)c2cccc(Oc3ccccc3)c2)[C@@H]1C=C(Br)Br, the Activity [5] was “Active” and the Activity [11] was “Dose-dependent effect”.

In the case of CC#C[C@@H](OC(=O)[C@@H]1[C@H](C=C(Br)Br)C1(C)C)c1cccc(Oc2ccccc2)c1, the Activity [5] is reported as “Active”.

CC1(C)[C@H](C(=O)O[C@H](C#CCl)c2cccc(Oc3ccccc3)c2)[C@@H]1C=C(Br)Br was tested, and the Activity [5] was “Active” and the Activity [11] was “Dose-dependent effect”.
